Assay results: ChEMBL document CHEMBL3244105, “Antiparasitic agents. 3. Synthesis and anthelmintic activities of novel 2-pyridinyl-5-isothiocyanatobenzimidazoles” (1979)
Active and inactive are the calls of the source. The rule behind the calls is not given here.

Tests used:
Rodentolepis nana [1] = test: Anthelmintic activity against Hymenolepis nana infected in CF1 mouse assessed as clearance of worm burden assessed as clearance of worm burden at 0.2% dosed through diet for 4 days dosed 16 days post infection by press-plate technique; type: functional
In short: (§1)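 Primary oral mouse screen. Compound was given mixed in the diet. Tapeworm (taeniacidal) and N. dubius nematode activity were each scored as percent clearance of worms.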

[2] = system: Heligmosomoides polygyrus; test: Nematocidal activity against Nematospiroides dubius infected in CF1 mouse assessed as clearance of worm burden at 0.2% dosed through diet for 4 days dosed 16 days post infection by press-plate technique; type: functional; in short: as §1
[3] = system: gastrointestinal nematodes (Ovis aries); test: Anthelmintic activity against gastrointestinal nematodes infected in sheep assessed as reduction of fecal egg count at 50 mg/kg, po measured up to 7 days relative to control; set-up: scale not given: the % may be the effect or the level left
[4] = system: gastrointestinal nematodes (Ovis aries); test: Anthelmintic activity against gastrointestinal nematodes infected in sheep assessed as reduction of fecal egg count at 200 mg/kg, po measured up to 7 days relative to control; set-up: scale not given: the % may be the effect or the level left
[5] = system: Heligmosomoides polygyrus; test: Nematocidal activity against Nematospiroides dubius infected in CF1 mouse assessed as clearance of worm burden at 0.03% dosed through diet for 4 days dosed 16 days post infection by press-plate technique; type: functional, organism-based; in short: as §1
Rodentolepis nana [6] = test: Anthelmintic activity against Hymenolepis nana infected in CF1 mouse assessed as clearance of worm burden at 0.03% dosed through diet for 4 days dosed 16 days post infection by press-plate technique; type: functional, organism-based; in short: as §1
Moniezia = test: Anthelmintic activity against Moniezia sp. infected in sheep assessed as reduction of fecal egg count; type: functional
Taenia pisiformis = test: Anthelmintic activity against Taenia pisiformis infected in dog assessed as reduction of fecal egg count; type: functional, organism-based
[7] = system: gastrointestinal nematodes (Ovis aries); test: Anthelmintic activity against gastrointestinal nematodes infected in sheep assessed as reduction of fecal egg count at 25 mg/kg, po measured up to 7 days relative to control; set-up: scale not given: the % may be the effect or the level left
[8] = system: gastrointestinal nematodes (Ovis aries); test: Anthelmintic activity against gastrointestinal nematodes infected in sheep assessed as reduction of fecal egg count at 43 mg/kg, po measured up to 7 days relative to control; set-up: scale not given: the % may be the effect or the level left

Q: `S=C=Nc1cc2nc(-c3ccccn3)[nH]c2cc1Cl` was tested. Which Activity (Rodentolepis nana [1]) did it give?
A: The Activity was 50%.

Q: What about the Activity [2] of the same compound?
A: The Activity was “inactive”.

Q: And the Activity [3]?
A: Its Activity is 15%.

Q: `S=C=Nc1ccc2[nH]c(-c3cccnc3)nc2c1` was tested. Which Activity (Rodentolepis nana [1]) did it give?
A: The Activity was 100%.

Q: And the Activity [2]?
A: Its Activity is “inactive”.

Q: And the Activity [4]?
A: Its Activity is 71%.

Q: With `S=C=Nc1ccnc(-c2nc3cc(N=C=S)ccc3[nH]2)c1` as the compound, how does the Activity (Rodentolepis nana [1]) read?
A: Its Activity is 0%.

Q: And the Activity [2]?
A: The Activity was “inactive”.

Q: What about the Activity [3] of the same compound?
A: Its Activity is 0%.

Q: Which results are given for `COc1ccnc(-c2nc3cc(N=C=S)ccc3[nH]2)c1`?
A: Activity (Rodentolepis nana [1]): 75%; Activity [2]: inactive; Activity [3]: 0%

Q: `S=C=Nc1ccnc(-c2nc3ccccc3[nH]2)c1` was tested. Which Activity (Rodentolepis nana [1]) did it give?
A: The Activity was 50%.

Q: And the Activity [2]?
A: The Activity was “inactive”.

Q: What about the Activity [3] of the same compound?
A: Its Activity is 0%.

Q: What does the source list for `Cc1ccnc(-c2nc3cc(N=C=S)ccc3[nH]2)c1`?
A: Activity (Rodentolepis nana [1]): 25%; Activity [2]: inactive; Activity [3]: 0%

Q: For `S=C=Nc1ccc2[nH]c(-c3ccncc3)nc2c1`, which Activity (Rodentolepis nana [1]) is on record?
A: The Activity was 0%.

Q: And the Activity [2]?
A: Its Activity is “inactive”.

Q: What about the Activity [3] of the same compound?
A: The Activity was 0%.

Q: How did the Activity (Rodentolepis nana [1]) turn out when `S=C=Nc1ccc2[nH]c(-c3cscn3)nc2c1` was run?
A: The Activity was 100%.

Q: What about the Activity [2] of the same compound?
A: The Activity was 90%.

Q: For `c1ccc(-c2nc3ccccc3[nH]2)cc1`, which Activity (Rodentolepis nana [1]) is on record?
A: The Activity was 25%.

Q: What about the Activity [2] of the same compound?
A: The Activity was “inactive”.

Q: And the Activity [3]?
A: Its Activity is 17%.

Q: Which results are given for `CCCCc1ccc2[nH]c(NC(=O)OC)nc2c1`?
A: Activity [5]: Active; Activity (Rodentolepis nana [6]): Active

Q: With `Cl.S=C=Nc1ccc2[nH]c(-c3ccccn3)nc2c1` as the compound, how does the Activity (Rodentolepis nana [1]) read?
A: Its Activity is 75%.

Q: And the Activity [3]?
A: Its Activity is 95%.

Q: What does the source list for `S=C=Nc1cccc2[nH]c(-c3ccccn3)nc12`?
A: Activity (Rodentolepis nana [1]): 25%; Activity [2]: inactive; Activity [3]: 83%

Q: Which Activity (Rodentolepis nana [1]) does the source give for `Cc1cccc(-c2nc3cc(N=C=S)ccc3[nH]2)n1` here?
A: The Activity was 75%.

Q: What about the Activity [2] of the same compound?
A: The Activity was “inactive”.

Q: What about the Activity [3] of the same compound?
A: Its Activity is 52%.

Q: How did the Activity (Rodentolepis nana [1]) turn out when `S=C=Nc1ccc2[nH]c(-c3ccccc3)nc2c1` was run?
A: Its Activity is 100%.

Q: What about the Activity [2] of the same compound?
A: The Activity was “inactive”.

Q: And the Activity [3]?
A: Its Activity is 0%.

Q: For `S=C=Nc1ccc2[nH]c(-c3ccccn3)nc2c1` [listing 1 of 2 here], which Activity (Moniezia) is on record?
A: Its Activity is “inactive”.

Q: And the Activity (Taenia pisiformis)?
A: Its Activity is “inactive”.

Q: And the Activity [2]?
A: Its Activity is “inactive”.

Q: Which results are given for `S=C=Nc1ccc2[nH]c(-c3ccccn3)nc2c1` [listing 2 of 2 here]?
A: Activity (Rodentolepis nana [1]): 100%; Activity [3]: 100%; Activity [7]: 11%; Activity [4]: 100%

Q: Which Activity (Rodentolepis nana [1]) does the source give for `c1ccc(-c2nc3ccccc3[nH]2)nc1` here?
A: The Activity was 0%.

Q: And the Activity [2]?
A: The Activity was “inactive”.

Q: What about the Activity [3] of the same compound?
A: Its Activity is 28%.

Q: For `Cn1c(-c2cccc[n+]2C)nc2cc(N=C=S)ccc21.[I-]`, which Activity (Rodentolepis nana [1]) is on record?
A: The Activity was 0%.

Q: What about the Activity [2] of the same compound?
A: The Activity was “inactive”.

Q: With `[O-][n+]1ccccc1-c1nc2cc(N=C=S)ccc2[nH]1` as the compound, how does the Activity (Rodentolepis nana [1]) read?
A: Its Activity is 100%.

Q: What about the Activity [2] of the same compound?
A: Its Activity is “inactive”.

Q: And the Activity [8]?
A: The Activity was 9%.

Q: Which results are given for `Cc1ccc(S(=O)(=O)O)cc1.S=C=Nc1ccc2[nH]c(-c3ccccn3)nc2c1`?
A: Activity (Rodentolepis nana [1]): 100%; Activity [3]: 0%

Q: How did the Activity (Rodentolepis nana [1]) turn out when `S=C=Nc1ccc2[nH]c(-c3cc(Cl)ccn3)nc2c1` was run?
A: The Activity was 75%.

Q: And the Activity [2]?
A: Its Activity is “inactive”.

Q: What about the Activity [3] of the same compound?
A: The Activity was 0%.
